Measured values taken from ChEMBL document CHEMBL1125281, “Identification and synthesis of a receptor binding site of human anaphylatoxin C5a” (J Med Chem, 1991).
Where a SMILES comes first, the peptide text is derived from it.

Columns and labels:
[1] = molecular target: T1, C5a anaphylatoxin chemotactic receptor 1 (Homo sapiens) (UniProt P21730); assay: Compound was tested for the inhibition of [125I]C5a anaphylatoxin chemotactic receptor binding to PMNL intact cells at a concentration of 0.1-1 mM.; assay type: cell-based
T1 sequence (whole entry): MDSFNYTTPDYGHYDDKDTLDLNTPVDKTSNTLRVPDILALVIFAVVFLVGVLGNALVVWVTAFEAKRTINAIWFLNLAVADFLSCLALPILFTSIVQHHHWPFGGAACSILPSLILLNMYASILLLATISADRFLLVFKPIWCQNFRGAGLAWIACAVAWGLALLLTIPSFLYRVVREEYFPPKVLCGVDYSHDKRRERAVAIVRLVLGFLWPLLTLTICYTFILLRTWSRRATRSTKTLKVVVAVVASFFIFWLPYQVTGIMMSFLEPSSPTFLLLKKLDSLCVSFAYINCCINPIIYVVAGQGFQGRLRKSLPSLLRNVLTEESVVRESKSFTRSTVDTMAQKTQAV

[2] = molecular target: T2, C5a anaphylatoxin chemotactic receptor 1 (Homo sapiens, UniProt P21730); assay: Inhibition of [125I]C5a binding to C5a anaphylatoxin chemotactic receptor in PMNL intact cells; inactive; assay type: cell-based
T2 sequence (P21730 whole entry): T1 sequence (whole entry)
Outline: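 Intact human PMNL isolated from peripheral blood by one-step density centrifugation. Cells incubated 20 min at 23 °C with [125I]C5a (1 × 10⁻⁹ M), test peptide and protease inhibitors. Cells separated from free ligand by centrifugation through silicone oil at 10000g; pellet γ counts read.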

[3] = molecular target: T2, C5a anaphylatoxin chemotactic receptor 1; assay: Inhibition of [125I]C5a binding to C5a anaphylatoxin chemotactic receptor in PMNL membranes; assay type: cell membranes
[4] = molecular target: T2, C5a anaphylatoxin chemotactic receptor 1; assay: Inhibition of [125I]-C5a anaphylatoxin chemotactic receptor binding to PMNL membranes.
[5] = molecular target: T1, C5a anaphylatoxin chemotactic receptor 1 (Homo sapiens); assay: Compound was tested for the inhibition of [125I]C5a binding to C5a anaphylatoxin chemotactic receptor in PMNL membranes.; assay type: cell membranes; conditions: concentration not given here
[6] = molecular target: T2, C5a anaphylatoxin chemotactic receptor 1; assay: Compound was tested for the inhibition of [125I]C5a binding to C5a anaphylatoxin chemotactic receptor in PMNL membranes; inactive; assay type: cell membranes
[7] = molecular target: T2, C5a anaphylatoxin chemotactic receptor 1; assay: Compound was tested for the inhibition of [125I]C5a binding to C5a anaphylatoxin chemotactic receptor binding to PMNL membranes.
[8] = molecular target: T2, C5a anaphylatoxin chemotactic receptor 1; assay: Compound was tested for the inhibition of [125I]C5a anaphylatoxin chemotactic receptor binding to PMNL membranes at a concentration of 0.1-1 mM

CC[C@H](C)[C@H](NC(=O)[C@H](CC(N)=O)NC(=O)[C@H](C)NC(=O)[C@H](CCCN=C(N)N)NC(=O)[C@H](CC(C)C)NC(=O)[C@H](CCC(N)=O)NC(=O)[C@H](CO)NC(=O)[C@H](C)NC(=O)[C@@H](NC(=O)[C@@H](NC(=O)[C@H](CCSC)NC(=O)[C@H](CCSC)NC(=O)[C@H](CCC(=O)O)NC(=O)[C@@H](NC(=O)[C@@H](N)Cc1ccccc1)[C@@H](C)O)C(C)C)C(C)C)C(=O)N[C@@H](CO)C(=O)N[C@@H](Cc1c[nH]cn1)C(=O)N[C@@H](CCCCN)C(=O)N[C@@H](CC(=O)O)C(=O)N[C@@H](CCSC)C(=O)N[C@@H](CCC(N)=O)C(=O)N[C@@H](CC(C)C)C(=O)NCC(=O)N[C@@H](CCCN=C(N)N)C(=O)O (H-FTEMMVVASQLRANISHKDMQLGR-OH)
inhibition [1]: > 20%

CSCC[C@H](NC(=O)[C@H](CC(=O)O)NC(=O)[C@H](CCCCN)NC(=O)[C@@H](N)Cc1c[nH]cn1)C(=O)N[C@@H](CCC(N)=O)C(=O)N[C@@H](CC(C)C)C(=O)NCC(=O)N[C@@H](CCCN=C(N)N)C(=O)O (H-HKDMQLGR-OH)
Ki [2]: Not Active
Ki [3]: 300 µM

CC[C@H](C)[C@H](NC(=O)[C@H](CCSC)NC(C)=O)C(=O)N[C@@H](CCCCN)C(=O)N[C@@H](C)C(=O)N[C@@H](Cc1ccccc1)C(=O)N[C@H](C(=O)N[C@@H](CCC(=O)O)C(=O)N[C@@H](CCSC)C(=O)N[C@@H](CCSC)C(=O)N[C@H](C(=O)N[C@H](C(=O)N[C@@H](C)C(=O)N[C@@H](CO)C(=O)N[C@@H](CCC(N)=O)C(=O)N[C@@H](CC(C)C)C(=O)N[C@@H](CCCN=C(N)N)C(=O)N[C@@H](C)C(=O)N[C@@H](CC(N)=O)C(=O)N[C@H](C(=O)N[C@@H](CO)C(=O)N[C@@H](Cc1c[nH]cn1)C(=O)N[C@@H](CCCCN)C(=O)N[C@@H](CC(=O)O)C(=O)N[C@@H](CCSC)C(=O)N[C@@H](CCC(N)=O)C(=O)N[C@@H](CC(C)C)C(=O)NCC(=O)N[C@@H](CCCN=C(N)N)C(=O)O)[C@@H](C)CC)C(C)C)C(C)C)[C@@H](C)O (Ac-MIKAFTEMMVVASQLRANISHKDMQLGR-OH)
Ki [4]: 100 µM
inhibition [1]: > 20%

CSCC[C@H](NC(=O)[C@H](CC(=O)O)NC(=O)[C@H](CCCCN)NC(=O)[C@H](Cc1cnc[nH]1)NC(C)=O)C(=O)N[C@@H](CCC(N)=O)C(=O)N[C@@H](CC(C)C)C(=O)NCC(=O)N[C@@H](CCCNC(=N)N)C(=O)O (Ac-HKDMQLGR-OH)
Ki [3]: 150 µM

CSCC[C@H](NC(=O)[C@H](CC(=O)O)NC(=O)[C@H](CCCCN)NC(C)=O)C(=O)N[C@@H](CCC(N)=O)C(=O)N[C@@H](CC(C)C)C(=O)NCC(=O)N[C@@H](CCCN=C(N)N)C(=O)O (Ac-KDMQLGR-OH)
Ki [2]: Not Active
inhibition [5]: 30%

CC[C@H](C)[C@H](NC(=O)[C@H](CC(N)=O)NC(=O)[C@H](C)NC(=O)[C@H](CCCNC(=N)N)NC(=O)[C@H](CC(C)C)NC(=O)[C@H](CCC(N)=O)NC(=O)[C@H](CO)NC(=O)[C@H](C)NC(=O)[C@@H](NC(=O)[C@@H](NC(=O)[C@H](CCSC)NC(=O)[C@H](CCSC)NC(=O)[C@H](CCC(=O)O)NC(=O)[C@@H](NC(=O)[C@@H](N)Cc1ccccc1)[C@@H](C)O)C(C)C)C(C)C)C(=O)N[C@@H](CO)C(=O)N[C@@H](Cc1cnc[nH]1)C(=O)N[C@@H](CCCCN)C(=O)N[C@@H](CC(=O)O)C(=O)N[C@@H](CCSC)C(=O)N[C@@H](CCC(N)=O)C(=O)N[C@@H](CC(C)C)C(=O)NCC(=O)N[C@@H](CCCNC(=N)N)C(=O)O (H-FTEMMVVASQLRANISHKDMQLGR-OH)
Ki [4]: 100 µM

CSCC[C@H](NC(=O)[C@H](CC(=O)O)NC(C)=O)C(=O)N[C@@H](CCC(N)=O)C(=O)N[C@@H](CC(C)C)C(=O)NCC(=O)N[C@@H](CCCN=C(N)N)C(=O)O (Ac-DMQLGR-OH)
Ki [2]: Not Active
Ki [6]: Not Active

CC[C@H](C)[C@H](NC(C)=O)C(=O)N[C@@H](CO)C(=O)N[C@@H](Cc1c[nH]cn1)C(=O)N[C@@H](CCCCN)C(=O)N[C@@H](CC(=O)O)C(=O)N[C@@H](CCSC)C(=O)N[C@@H](CCC(N)=O)C(=O)N[C@@H](CC(C)C)C(=O)N[C@@H](CCCN=C(N)N)C(=O)NCC(=O)N[C@@H](CCCN=C(N)N)C(=O)O (Ac-ISHKDMQLRGR-OH)
Ki [7]: 100 µM
Ki [2]: Not Active

CC[C@H](C)[C@H](NC(=O)[C@H](CC(N)=O)NC(=O)[C@H](C)NC(=O)[C@H](CCCNC(=N)N)NC(=O)[C@H](CC(C)C)NC(=O)[C@H](CCC(N)=O)NC(=O)[C@@H](N)CO)C(=O)N[C@@H](CO)C(=O)N[C@@H](Cc1cnc[nH]1)C(=O)N[C@@H](CCCCN)C(=O)N[C@@H](CC(=O)O)C(=O)N[C@@H](CCSC)C(=O)N[C@@H](CCC(N)=O)C(=O)N[C@@H](CC(C)C)C(=O)NCC(=O)N[C@@H](CCCNC(=N)N)C(=O)O (H-SQLRANISHKDMQLGR-OH)
Ki [8]: 300 µM

CC[C@H](C)[C@H](N)C(=O)N[C@@H](CO)C(=O)N[C@@H](Cc1cnc[nH]1)C(=O)N[C@@H](CCCCN)C(=O)N[C@@H](CC(=O)O)C(=O)N[C@@H](CCSC)C(=O)N[C@@H](CCC(N)=O)C(=O)N[C@@H](CC(C)C)C(=O)NCC(=O)N[C@@H](CCCNC(=N)N)C(=O)O [ISHKDMQLGR] (H-ISHKDMQLGR-OH)
Ki [3]: 300 µM
